Screens deposited in PubChem by Sanford-Burnham Center for Chemical Genomics.
TIM10 inh = growth inhibitors of TIM10 yeast strain. S. cerevisiae TIM10 strain growth, BacTiter-Glo luminescence, 24 h. actives 1.4% (n = 330,000). AID 463195. inhibition, % at 10 µM;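 active = inhibition of 40% or more at the single tested concentration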;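 note: wild-type TIM10 isogenic control strain grown at permissive 25 °C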
tim10-1 inh = tim10-1 yeast growth inhibition | S. cerevisiae tim10-1 ts strain growth, BacTiter-Glo, 24 h | inhibition, % at 20 µM | actives 2.2% (n = 330,000);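 active = inhibition of at least 40%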;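 note: mutant grown at 25 °C; 0% = DMSO wells with yeast and 100% = wells holding no yeast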
tim23-1 inh = growth inhibitors of tim23-1 mutant yeast | S. cerevisiae tim23-1 growth, BacTiter-Glo luminescence, 24 h | inhibition, % at 20 µM | actives 1.3% (n = 330,000);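 active = growth inhibition of the mutant yeast at or above 50%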;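 note: temperature-sensitive mutant grown at 25 °C; plate controls were DMSO-treated mutant yeast for no effect and medium wells lacking yeast for full effect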
XBP1 UPR activ = adaptive UPR (XBP1) activation. actives 0.33% (n = 330,000). activation, % at 20 µM. CHO-XBP1 luciferase reporter, IRE1-XBP1 UPR activation, luminescence; percent of tunicamycin response, DMSO as zero;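 active = versus positive control, 20 µM dose yields 30% or more activation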;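 note: 100% = tunicamycin at 10 µg/mL and 0% = DMSO only wells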
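Material: CHO cell line with stable XBP1 luciferase reporter; buffer or medium: F12 medium containing 10% fetal bovine serum; compound: single point, 20 µM final compound, 1% DMSO; incubation: 6 h treatment, 37 °C; measured by: glow luminescence from Steady-Glo reagent; evaluation: activation, % of tunicamycin; control set: tunicamycin high, DMSO low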
UPR CHOP act = apoptotic UPR (CHOP) activation; CHO-CHOP luciferase reporter, luminescence; percent of tunicamycin response over DMSO baseline; activation, % at 10 µM; actives 0.34% (n = 330,000);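 active = at 10 µM dose, activation of 40% or more, normalized to positive control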;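 note: 100% = tunicamycin at 10 µg/mL and 0% = DMSO alone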
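System: CHO-CHOP luciferase reporter cell line; amount: 500 cells/well; buffer or medium: F12 medium containing 10% fetal bovine serum; incubation: 6 h compound exposure at 37 °C after overnight seeding; measured by: luciferase luminescence after 10 min with Steady-Glo reagent; evaluation: % reporter activation, DMSO baseline versus tunicamycin full activation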
tim10-1 conf = confirmation of tim10-1 mutant yeast growth inhibitors; shares compounds with tim10-1 inh; S. cerevisiae tim10-1 ts strain growth, BacTiter-Glo, 24 h; inhibition, % at 20 µM; actives 56% (n = 7,400); AID 463213;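 active = inhibition of yeast growth at or above a set limit in either of two repeat tests at 20 µM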;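 note: tim10-1 mutant grown at permissive 25 °C to find synthetic lethal compounds; 0% = DMSO yeast wells and 100% = medium wells without yeast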
TIM10 conf = TIM10 yeast growth inhibition, confirmed; shares compounds with TIM10 inh; S. cerevisiae tim10 strain growth, BacTiter-Glo luminescence, 24 h; inhibition, % at 10 µM; actives 63% (n = 4,600);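 active = inhibition of yeast growth at or above a set limit in either of two replicates at 10 µM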;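 note: this counterscreen used the strain with wild-type TIM10; 0% = yeast with DMSO and 100% = medium wells lacking yeast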
tim23-1 confirm = tim23-1 yeast growth inhibition, confirmed; shares compounds with tim23-1 inh; S. cerevisiae tim23-1 growth, BacTiter-Glo luminescence, 24 h; inhibition, % at 20 µM; actives 83% (n = 4,400); AID 463218;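 active = inhibition above about 39% in either of two replicate wells at 20 µM, limit read from the data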;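 note: temperature-sensitive tim23-1 mutant grown at 25 °C; 0% = DMSO wells with yeast and 100% = medium wells without yeast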
An asterisk follows results filed as active; nt = not tested or not shown; + = active, no number. Rows were chosen to be rich in hits. Some 3.9% of all compounds tested hit in one or more screens of this group.

SMILES | TIM10 inh | tim10-1 inh | tim23-1 inh | XBP1 UPR activ | UPR CHOP act | tim10-1 conf | TIM10 conf | tim23-1 confirm
CC(=O)Nc1ccc(C(=O)OCC(=O)N2CCC(Cc3ccccc3)CC2)cc1 | 22 | 16 | 37 | 3 | 1 | nt | nt | nt
Cc1ccc2nc(NC(=O)c3cccs3)sc2c1 | 22 | 26 | 27 | -3 | -4 | nt | nt | nt
CN(C)c1ccc(/C=C(\C#N)C(=O)NCc2ccco2)cc1 | 15 | 4 | 11 | 3 | 6 | nt | nt | nt
Cc1ccc(S(=O)(=O)CC#CCOC(=O)c2ccc([N+](=O)[O-])cc2)cc1 | 30 | 60* | 76* | -1 | 0 | 47* | nt | 81*
Cc1noc(C)c1COC(=O)c1csc2c1CCCC2 | -12 | 1 | 12 | -1 | -2 | nt | nt | nt
CN(C)c1ccc(N=Nc2nc3ccccc3n2C)cc1 | 82* | 65* | 87* | -8 | -11 | 74* | 73* | 82*
CC1CCCCN1S(=O)(=O)c1ccc(NC(=O)c2cccs2)cc1 (centres undefined) | 51* | 54* | 54* | -4 | 0 | 48* | 52* | 71*
CCOC(=O)c1ccc(NC(=O)CCC2COc3ccccc3O2)cc1 (centres undefined) | 36 | 41* | 53* | -3 | -2 | 36* | nt | 48*
Cc1ccc(/C(N)=N/OC(=O)c2cccs2)cc1 | 80* | 48* | 73* | 0 | 2 | 60* | 88* | 24
Clc1cccc(Cl)c1Cn1cnc2c(N3CCCCCC3)ncnc21 | 41* | 44* | 50* | 11 | 1 | 29 | 28* | 47*
COc1ccc2c(c1)CC/C2=N\OC(=O)c1cccc(C)c1 | 83* | 62* | 53* | -1 | 8 | 41* | -13 | 82*
c1ccc(-c2csc(Nc3cccnc3)n2)nc1 | 25 | 1 | 3 | 2 | 3 | nt | nt | nt
Cn1c2c(c(=O)n(C)c1=O)C(C(F)(F)F)(C(F)(F)F)N=C(c1ccc(Cl)cc1)N2 | 33 | 61* | 59* | 8 | 15 | 59* | nt | 51*
Cc1cccc(/C=C/c2onc(C)c2[N+](=O)[O-])n1 | 68* | 64* | 84* | -3 | 37 | 61* | 78* | 71*
O=C(Nc1cccc(Br)c1)c1cc(S(=O)(=O)N2CCOCC2)cs1 | 11 | -13 | -2 | -4 | 1 | nt | nt | nt
Cc1oc(-c2ccc(Cl)cc2)nc1CS(=O)CC(=O)NCc1ccccn1 (centres undefined) | 9 | 5 | 0 | -2 | -1 | nt | nt | nt
COc1cc(OC)c(C(=O)/C=C/c2ccccc2)c(O)c1O | 39 | 51* | 58* | -1 | 0 | 32* | nt | 63*
CC(Oc1cc2oc(=O)c3c(c2cc1Cl)CCC3)C(=O)NCc1ccccn1 (centres undefined) | 17 | 22 | 31 | -4 | 3 | nt | nt | nt
Cc1ccc(S(=O)(=O)CC(=O)Nc2nc(-c3ccccc3)cs2)cc1 | 29 | 44* | 52* | -5 | 1 | 45* | nt | 47*
Cc1cccc(N2CCN(c3ccc4cc(S(=O)(=O)N5CCCCC5)ccc4n3)CC2)c1C | -9 | 26 | 10 | -4 | -1 | nt | nt | nt
COC(=O)CSc1nc(NC(C)(C)C)nc(N(C)C)n1 | 7 | 33 | 19 | 3 | 2 | nt | nt | nt
NC(=O)c1ccc(NC(=O)CSC(=O)c2ccccc2)cc1 | 12 | -2 | -9 | 1 | -1 | nt | nt | nt
CC12CCC(=O)N1C(C(=O)NNC(=O)COc1ccccc1F)CS2 (centres undefined) | -1 | 3 | 9 | -1 | 3 | nt | nt | nt
Nc1ccc(N=Nc2ccccc2)c2ccccc12 | 65* | 49* | 80* | 0 | 0 | 39* | 75* | 13
COc1cc(/C=N/Nc2nc(C)cc(C)n2)ccc1OC(=O)c1ccco1 | 13 | 38 | 5 | -1 | 3 | nt | nt | nt
SMILES | TIM10 inh | tim10-1 inh | tim23-1 inh | XBP1 UPR activ | UPR CHOP act | tim10-1 conf | TIM10 conf | tim23-1 confirm
Cc1cc(OCc2cc(C(=O)NCCN3CCCCC3CO)no2)cc(C)c1Cl (centres undefined) | 8 | 11 | 9 | -2 | -1 | nt | nt | nt
O=Cc1ccc(Sc2nnc(-c3ccccc3)o2)c([N+](=O)[O-])c1 | 42* | 48* | 55* | 8 | 0 | 35* | 18 | 58*
COc1c(OC(C)=O)c(=O)n2c3ccccc3c3ccnc1c32 | 73* | 70* | 83* | 0 | 1 | 64* | 80* | 67*
CCOc1ccccc1NC(=O)CCC(=O)Nc1ccccc1OCC | 15 | 19 | 2 | 1 | -2 | nt | nt | nt
O=C(Nc1ccccc1Cl)c1ccc([N+](=O)[O-])o1 | 48* | 50* | 67* | -4 | 5 | 56* | 57* | 68*
COc1cc(C(=O)Nc2scc(-c3ccc(Br)cc3)c2C(=O)O)cc(OC)c1OC | 16 | 26 | 27 | -1 | 1 | nt | nt | nt
CC(C)(C)C1CCC(=NOC(=O)c2ccc(F)cc2)CC1 (centres undefined) | 85* | 45* | 67* | -2 | 0 | 4 | 83* | 62*
O=C1CC(SCc2nc3ccccc3[nH]2)C(=O)N1c1ccc(F)cc1 (centres undefined) | 22 | 24 | 26 | 1 | 2 | nt | nt | nt
CC1Cc2cc(S(=O)(=O)N3CCC(C(=O)N(C)Cc4ccccc4)CC3)ccc2N1C(=O)C1CC1 (centres undefined) | 15 | 37 | 30 | -3 | 2 | nt | nt | nt
CSc1nnc2n(C)c3c(c(=O)n12)C1(CCCC1)Cc1ccccc1-3 | 40* | 45* | 62* | 4 | 0 | 30 | 35* | 50*
O=C(CCNC(=O)c1ccc(Br)cc1)NCCCSc1ccccc1 | -19 | 13 | 3 | 0 | 0 | nt | nt | nt
C=CCOc1ccccc1C(=O)/C=C1/C(=O)Nc2ccccc21 | 80* | 50* | 89* | -10 | 152* | + | 64* | 16
Cc1cc(C(=O)N2CCN(S(=O)(=O)c3ccc(C)c(C)c3)CC2)no1 | -2 | 7 | 16 | -3 | 1 | nt | nt | nt
Cc1ccc(C(=O)Oc2oc(-c3ccco3)nc2C=Nc2ccc(Cl)cc2)cc1 | 37 | 50* | 50* | 7 | 31 | 35* | nt | 66*
CCc1noc(C)c1C(=O)N1CC(C)SC1=Nc1ccc(Cl)cc1 (centres undefined) | 8 | 14 | 37 | 0 | -2 | nt | nt | nt
CCOc1ccc(N=Nc2ccc(O)c3ncccc23)cc1 | 21 | 4 | 36 | 3 | 15 | nt | nt | nt
O=[N+]([O-])c1ccc(NC(=S)N2CCc3ccccc32)cc1 | 35 | 49* | 54* | -3 | 1 | 42* | nt | 49*
